Reference: ChEMBL document CHEMBL1145745 (J Med Chem, 2003)

Columns and labels:
[1] = test system: Plasmodium falciparum; assay: In vitro inhibitory activity against Plasmodium falciparum; assay type: functional, organism-based
[2] = test system: Trypanosoma brucei rhodesiense; assay: In vitro inhibitory activity against T. b. rhodesiense; assay type: functional, organism-based
[3] = test system: Nucleic Acid
[4] = test system: Mus musculus; assay: In vivo average survival rate of mouse infected by T.b. rhodesiense was determined for a period of 60 days at dose of 100 mg/kg by p.o. administration; assay type: functional; settings: route oral
In short: (§1)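 Mice infected with T. b. rhodesiense STIB900. Diamidines were given intraperitoneally and prodrugs orally, with an untreated infected control group. Parasitemia was monitored daily to day 14, then twice weekly to day 60. For relapsing mice, the day of death was recorded and survival time was averaged in days.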

[5] = test system: Mus musculus; assay: No. of mice that survived T.b. rhodesiense infection and are parasite free for 60 days was determined at dose of 100 mg/kg by p.o. administration; 4 animals tested; assay type: functional; settings: route oral
In short: (§2)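 Mice infected with T. b. rhodesiense STIB900. Diamidines were given intraperitoneally and prodrugs orally. An untreated infected group served as control. Parasitemia was checked daily up to day 14 post-infection, then twice weekly up to day 60. A cure was counted as a mouse that survived and stayed parasite-free for 60 days.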

[6] = test system: Mus musculus; assay: In vivo average survival rate of mouse infected by T.b. rhodesiense was determined for a period of 60 days at dose of 20 mg/kg by i.p. administration; assay type: functional; settings: route intraperitoneal; in short: as §1
[7] = test system: Mus musculus; assay: No. of mice that survived T.b. rhodesiense infection and are parasite free for 60 days was determined at dose of 20 mg/kg by i.p. administration; 4 animals tested; assay type: functional; settings: route intraperitoneal; in short: as §2
[8] = test system: Nucleic Acid; settings: Bos taurus
[9] = test system: Mus musculus; assay: In vivo average survival rate of mouse infected by T.b. rhodesiense was determined for a period of 60 days at dose of 50 mg/kg by p.o. administration; assay type: functional; settings: route oral; in short: as §1
[10] = test system: Mus musculus; assay: In vivo average survival rate of mouse infected by T.b. rhodesiense was determined for a period of 60 days at dose of 5 mg/kg by p.o. administration; assay type: functional; settings: route oral; in short: as §1
[11] = test system: Mus musculus; assay: No. of mice that survived T.b. rhodesiense infection and are parasite free for 60 days was determined at dose of 50 mg/kg by p.o. administration; 4 animals tested; assay type: functional; settings: route oral; in short: as §2
[12] = test system: Mus musculus; assay: In vivo antitrypanosomal activity against T.b. rhodesiense mouse and no. of that survive and are parasite free for 60 days was determined at dose of 5 mg/kg by p.o. administration; 4 animals tested; assay type: functional; settings: route oral; in short: as §2
[13] = test system: Mus musculus; assay: No. of mice that survived T.b. rhodesiense infection and are parasite free for 60 days was determined at dose 5 mg/kg of by p.o. administration; 4 animals tested; assay type: functional; settings: route oral; in short: as §2
[14] = test system: Mus musculus; assay: In vivo average survival rate of mouse infected by T.b. rhodesiense was determined for a period of 60 days at dose of 75 mg/kg by p.o. administration; assay type: functional; settings: route oral; in short: as §1
[15] = test system: Mus musculus; assay: No. of mice that survived T.b. rhodesiense infection and are parasite free for 60 days was determined at dose of 75 mg/kg by p.o. administration; 4 animals tested; assay type: functional; settings: route oral; in short: as §2
[16] = test system: Mus musculus; assay: No. of mice that survived T.b. rhodesiense infection and are parasite free for 60 days was determined at dose of 5 mg/kg by p.o. administration; 4 animals tested; assay type: functional; settings: route oral; in short: as §2
[17] = test system: Mus musculus; assay: No. of mice that survived T.b. rhodesiense infection and are parasite free for 60 days was determined at dose of 50 mg/kg by p.o. administration; 5 animals tested; assay type: functional; settings: route oral; in short: as §2
[18] = test system: Nucleic Acid; remark: listed apart in the source

Structure (SMILES) | IC50 [1] | IC50 [2] | ΔTm [3] | Survival [6] | Cures [7] | ΔTm [8] | also measured
N=C(NO)c1ccc(-c2ccc(-c3ccc(/C(N)=N\O)cc3)s2)nc1 | > 10.4 µM | – | – | – | – | – | –
CONC(=N)c1ccc(-c2ccc(-c3ccc(C(=N)NOC)cn3)s2)cc1 | 4.9 µM | 9.4 µM | 0 | – | – | – | –
CCONC(=N)c1ccc(-c2ccc(-c3ccc(C(=N)NOCC)cn3)o2)cc1 | 7.3 µM | 8.4 µM | – | – | – | – | Survival [4]: 60 days; Cures [5]: 4
N=C(NO)c1ccc(-c2ccc(-c3ccc(/C(N)=N\O)cc3)o2)cc1 | – | – | – | – | – | – | Survival [4]: 50 days; Cures [5]: 0
N=C(N)c1ccc(OCCCCCOc2ccc(C(=N)N)cc2)cc1 [PENTAMIDINE] | – | – | – | 40.8 days | 0 | 2 | –
CO/N=C(\N)c1ccc(-c2ccc(-c3ccc(/C(N)=N/OC)cn3)o2)nc1 | 1.77 µM | 11.1 µM | – | – | – | – | Survival [9]: 60 days; Survival [10]: 40 days; Cures [11]: 4; Cures [12]: 1
N=C(N)c1ccc(-c2ccc(-c3ccc(C(=N)N)cn3)o2)cc1 | – | 0.007 µM | – | 60 days | 4 | 6.6 | –
CONC(=N)c1ccc(-c2ccc(-c3ccc(C(=N)NOC)nc3)o2)cn1 | 1.31 µM | 1.91 µM | -0.5 | – | – | – | Survival [4]: 21.75 days; Cures [5]: 0
N=C(N)c1ccc(-c2ccc(-c3cccc(C(=N)N)c3)o2)nc1 | 0.0088 µM | 0.0407 µM | 7.3 | 26.25 days | 0 | 3.3 | –
N=C(NO)c1ccc(-c2ccc(-c3ccc(/C(N)=N/O)nc3)o2)cn1 | > 10.5 µM | > 21 µM | – | – | – | – | Survival [9]: 30 days; Cures [11]: 1
CO/N=C(\N)c1ccc(-c2ccc(-c3ccc(/C(N)=N/OC)cn3)o2)cc1 | 4.9 µM | 37.1 µM | 0.9 | – | – | – | Survival [10]: 60 days; Cures [13]: 4
N/C(=N\O)c1ccc(-c2ccc(-c3ccc(/C(N)=N\O)cn3)o2)nc1 | > 10.2 µM | 55.8 µM | 0.9 | – | – | – | Survival [14]: 18 days; Cures [15]: 0
N=C(NO)c1ccc(-c2ccc(-c3ccc(/C(N)=N/O)nc3)o2)cc1 | > 11.7 µM | – | – | – | – | – | Survival [14]: 52.75 days; Cures [15]: 3
CONC(=N)c1ccc(-c2ccc(-c3ccc(C(=N)NOC)nc3)o2)cc1 | 8.5 µM | 6.5 µM | – | – | – | – | Survival [10]: 34.25 days; Survival [14]: 60 days; Cures [16]: 1; Cures [15]: 4
N=C(N)c1ccc(-c2ccc(-c3ccc(C(=N)N)cn3)o2)nc1 | 0.083 µM | 0.021 µM | 15.5 | 60 days | 4 | 5.4 | –
CONC(=N)c1ccc(-c2ccc(-c3ccc(C(=N)NOC)cc3)o2)cc1 [PAFURAMIDINE] | – | – | – | – | – | – | Survival [9]: 60 days; Cures [17]: 2
N=C(N)c1ccc(-c2ccc(-c3ccc(C(=N)N)nc3)o2)cn1 | 0.0039 µM | 0.007 µM | – | 59 days | 3 | 8.2 | ΔTm [18]: 18.5
N=C(N)c1ccc(-c2ccc(-c3ccc(C(=N)N)nc3)o2)cc1 | 0.0183 µM | 0.0031 µM | 22.6 | 56.5 days | 2 | 3.1 | –
N=C(N)c1ccc(-c2ccc(-c3ccc(C(=N)N)cc3)o2)cc1 [FURAMIDINE] | – | – | – | 52.5 days | 0 | 8.9 | –
N=C(NO)c1ccc(-c2ccc(-c3ccc(/C(N)=N/O)cn3)o2)cc1 | 4.3 µM | 120 µM | – | – | – | – | Survival [4]: 54 days; Cures [5]: 0
N=C(N)c1ccc(Cc2ccc(-c3ccc(C(=N)N)nc3)o2)cc1 | 0.148 µM | 0.147 µM | 3.6 | – | – | 1.3 | –
N=C(NO)c1cccc(-c2ccc(-c3ccc(/C(N)=N\O)cn3)o2)c1 | 41.5 µM | 13.3 µM | – | – | – | – | –
